The values that follow come from ChEMBL document CHEMBL1147648, “Substituted coumarins as potent 5-lipoxygenase inhibitors” (Bioorg Med Chem Lett, 2006).

Data set [1] in a line: Oral bioavailability in rat at 20 mg/kg, po. Type of data set: ADME, organism-based. Particulars: in vivo; call rule not given here. In a few lines: (§1)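 Rats dosed orally at 20 mg/kg in 0.5% methocel, given as the water-soluble sodium salt of the hydroxy-acid precursor that cyclizes to the coumarin.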
The nature of data set [2]: Cmax in squirrel monkey at 10 mg/kg, po after 2 hrs. The data set is classed as ADME, organism-based, Saimiri sciureus. Also on record: dose 10 mg/kg, route oral. Particulars: in vivo.
Data set [3] deals with T1, Polyunsaturated fatty acid 5-lipoxygenase (Rattus norvegicus) (UniProt P12527).
T1 sequence (whole entry): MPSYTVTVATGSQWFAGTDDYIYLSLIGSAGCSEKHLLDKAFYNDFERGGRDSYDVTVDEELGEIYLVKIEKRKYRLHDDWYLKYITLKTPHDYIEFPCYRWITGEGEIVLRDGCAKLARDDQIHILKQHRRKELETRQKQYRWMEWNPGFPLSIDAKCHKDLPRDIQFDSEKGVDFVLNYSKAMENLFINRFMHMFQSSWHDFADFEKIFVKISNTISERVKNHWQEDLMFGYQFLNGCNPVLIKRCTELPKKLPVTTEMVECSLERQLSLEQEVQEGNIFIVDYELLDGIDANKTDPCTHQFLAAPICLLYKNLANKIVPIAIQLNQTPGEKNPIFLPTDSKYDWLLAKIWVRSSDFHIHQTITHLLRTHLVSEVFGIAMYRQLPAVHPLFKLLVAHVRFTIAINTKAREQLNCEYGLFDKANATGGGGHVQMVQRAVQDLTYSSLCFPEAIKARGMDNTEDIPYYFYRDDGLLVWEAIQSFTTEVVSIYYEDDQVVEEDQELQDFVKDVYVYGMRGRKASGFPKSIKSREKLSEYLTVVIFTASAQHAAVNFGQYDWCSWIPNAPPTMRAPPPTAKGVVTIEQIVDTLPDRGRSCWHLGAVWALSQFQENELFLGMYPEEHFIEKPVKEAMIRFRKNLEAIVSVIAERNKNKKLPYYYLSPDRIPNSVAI
Briefly: Activity against carrageenan-induced inflammation in orally dosed rat pleural cavity assessed as inhibition of LTB4 biosynthesis after 2 hrs. The data set is classed as functional, organism-based.

Data set [4] in a line: Cmax in rat at 20 mg/kg, po. Also on record: dose 20 mg/kg, route oral. The data set is classed as ADME, organism-based. To be noted: in vivo. In a few lines:
as §1

Data set [5] can be described thus: Oral bioavailability in squirrel monkey at 10 mg/kg, po. To be noted: in vivo. Type of data set: ADME, organism-based, Saimiri sciureus.
For data set [6], the target named is T2, Polyunsaturated fatty acid 5-lipoxygenase (Homo sapiens, UniProt P09917).
T2 sequence (P09917 whole entry): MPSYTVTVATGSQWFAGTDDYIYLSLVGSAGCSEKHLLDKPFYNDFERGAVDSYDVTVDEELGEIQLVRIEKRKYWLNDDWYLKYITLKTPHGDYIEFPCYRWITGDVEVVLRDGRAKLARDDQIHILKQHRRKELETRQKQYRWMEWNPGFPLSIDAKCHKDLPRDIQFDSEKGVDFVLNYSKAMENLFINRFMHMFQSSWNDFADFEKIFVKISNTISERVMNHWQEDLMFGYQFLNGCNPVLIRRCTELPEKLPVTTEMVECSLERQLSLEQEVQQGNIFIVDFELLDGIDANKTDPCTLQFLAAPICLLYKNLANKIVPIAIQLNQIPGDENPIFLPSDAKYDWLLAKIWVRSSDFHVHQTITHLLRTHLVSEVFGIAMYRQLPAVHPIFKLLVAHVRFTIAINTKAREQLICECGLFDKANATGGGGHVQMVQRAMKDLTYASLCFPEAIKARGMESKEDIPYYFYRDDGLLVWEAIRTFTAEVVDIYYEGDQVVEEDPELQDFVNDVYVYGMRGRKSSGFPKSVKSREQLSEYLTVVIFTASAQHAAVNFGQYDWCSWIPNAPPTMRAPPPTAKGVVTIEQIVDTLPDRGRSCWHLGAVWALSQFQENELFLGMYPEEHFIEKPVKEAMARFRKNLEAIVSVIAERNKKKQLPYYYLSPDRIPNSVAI
Briefly: Inhibition of human 5-LO.

For data set [7], the target named is T2, Polyunsaturated fatty acid 5-lipoxygenase. As to the kind of experiment: Inhibition of LTB4 production in calcium ionophore A-23187-stimulated human whole blood. The data set is classed as functional, tissue-based.
The target is the same in data set [8]. Briefly: Inhibition of LTB4 production in calcium ionophore A-23187-stimulated human polymorphonuclear leukocyte. The data set is classed as functional.
The subject of data set [9] is Rattus norvegicus. As to the kind of experiment: Oral absorption in rat at 20 mg/kg, po. The data set is classed as ADME, organism-based. Also noted: dose 20 mg/kg, route oral. Particulars: in vivo. In a few lines:
as §1

pIC50: −log10 of the molar value.

For orientation: bioavailability means the share of a dose that reaches the circulation, judged against a reference dose that is usually intravenous. As a reminder, the Cmax is the maximum level reached in the sampled fluid or tissue. What is called ED50 is the dose that gives a 50% effect, or the effect in half of the subjects. In the case of `O=C([O-])/C=C(/c1ccc(F)cc1)c1ccc(Sc2cc(F)cc(C(O)(C(F)(F)F)C(F)(F)F)c2)cc1[O-].[Na+].[Na+]`, the bioavailability in data set [1] turned out to be 100%; in [5], 30%. In addition, the results for the Cmax in [2] and in data set [4] were 1.2 µM and 16 µM, respectively. Further, the ED50 in [3] was 1.6 mg/kg.

As a reminder, the pIC50 is the IC50 on a negative log10 scale, so that one unit is a factor of ten. `O=c1cc(-c2ccoc2)c2ccc(Sc3cc(F)cc(C(O)(C(F)(F)F)C(F)(F)F)c3)cc2o1`: the values for the pIC50 in [6], in [7] and in data set [8] were 8.05, 7.28 and 9.10, respectively.

In the case of `O=c1cc(-c2ccccc2)c2ccc(Sc3cc(F)cc(C(O)(C(F)(F)F)C(F)(F)F)c3)cc2o1`, the pIC50 in data set [6] was 7.59; in data set [7], 7.06; in data set [8], 9.30.

`O=c1cc(-c2ccc(F)cc2)c2ccc(COc3cc(F)cc(C(O)(C(F)(F)F)C(F)(F)F)c3)cc2o1`: the pIC50 in data set [6] is 7.26; in data set [7], 6.82; in data set [8], 8.72.

For the molecule `O=c1cc(-c2ccc(F)cc2)c2ccc(Sc3cc(F)cc(C(O)(C(F)(F)F)C(F)(F)F)c3)cc2o1`, in [9], the Fa entry is on record as “Not Active”.

For `O=c1cc(-c2ccoc2)c2ccc(COc3cc(F)cc([C@]4(O)C[C@H]5CO[C@@H](C4)O5)c3)cc2o1`, the pIC50 in [6] is 6.70; in data set [7], 7.32; in data set [8], 8.52.
